Experiments:
hM4 = biological target: T1, hM4 (Homo sapiens, UniProt P08173); type: cell-based
T1 sequence (P08173 1-479): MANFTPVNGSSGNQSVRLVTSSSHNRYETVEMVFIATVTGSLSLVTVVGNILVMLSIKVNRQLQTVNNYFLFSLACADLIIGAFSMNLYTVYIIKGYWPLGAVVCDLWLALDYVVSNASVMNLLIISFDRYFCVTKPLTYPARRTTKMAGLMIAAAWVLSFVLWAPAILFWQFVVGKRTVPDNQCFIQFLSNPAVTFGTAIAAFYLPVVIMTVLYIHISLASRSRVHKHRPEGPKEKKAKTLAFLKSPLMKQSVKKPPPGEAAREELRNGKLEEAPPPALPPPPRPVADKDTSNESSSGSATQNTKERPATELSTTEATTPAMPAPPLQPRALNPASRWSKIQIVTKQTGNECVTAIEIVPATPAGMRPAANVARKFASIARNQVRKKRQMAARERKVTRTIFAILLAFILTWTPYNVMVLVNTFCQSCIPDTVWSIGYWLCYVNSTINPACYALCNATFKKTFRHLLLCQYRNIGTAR
Method in brief: (§1)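 Functional calcium mobilization in CHO cells expressing M4 with the Gqi5 chimeric G protein (human M4 for line 2, rat M4 for line 3). The test compound was added with a fixed EC20 acetylcholine concentration, and efficacy was expressed as % of the maximal acetylcholine response. For the screening hit, DMSO stock from the screening source plates was used. Values are means of three independent experiments, each run in triplicate.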

rM4 = biological target: T2, rM4 (Rattus norvegicus, UniProt P08485); type: cell-based; conditions: unit not given
T2 sequence (P08485 1-478): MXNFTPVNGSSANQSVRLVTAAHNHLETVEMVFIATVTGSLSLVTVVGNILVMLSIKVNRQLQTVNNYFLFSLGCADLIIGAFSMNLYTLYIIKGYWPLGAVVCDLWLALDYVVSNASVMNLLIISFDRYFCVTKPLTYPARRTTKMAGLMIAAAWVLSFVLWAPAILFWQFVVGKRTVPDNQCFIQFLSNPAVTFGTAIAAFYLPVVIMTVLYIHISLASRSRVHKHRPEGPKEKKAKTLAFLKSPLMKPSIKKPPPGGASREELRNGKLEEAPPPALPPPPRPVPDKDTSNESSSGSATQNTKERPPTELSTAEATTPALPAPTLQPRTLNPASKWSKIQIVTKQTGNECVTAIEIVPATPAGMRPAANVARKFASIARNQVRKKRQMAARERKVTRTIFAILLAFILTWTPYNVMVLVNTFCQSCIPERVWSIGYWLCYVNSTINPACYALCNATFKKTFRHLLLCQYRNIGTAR
Method in brief: as §1

human M1 = biological target: T3, human M1 (Homo sapiens, UniProt P11229); assay: Built-in HTS counterscreen, human M1; type: cell-based
T3 sequence (P11229 1-460): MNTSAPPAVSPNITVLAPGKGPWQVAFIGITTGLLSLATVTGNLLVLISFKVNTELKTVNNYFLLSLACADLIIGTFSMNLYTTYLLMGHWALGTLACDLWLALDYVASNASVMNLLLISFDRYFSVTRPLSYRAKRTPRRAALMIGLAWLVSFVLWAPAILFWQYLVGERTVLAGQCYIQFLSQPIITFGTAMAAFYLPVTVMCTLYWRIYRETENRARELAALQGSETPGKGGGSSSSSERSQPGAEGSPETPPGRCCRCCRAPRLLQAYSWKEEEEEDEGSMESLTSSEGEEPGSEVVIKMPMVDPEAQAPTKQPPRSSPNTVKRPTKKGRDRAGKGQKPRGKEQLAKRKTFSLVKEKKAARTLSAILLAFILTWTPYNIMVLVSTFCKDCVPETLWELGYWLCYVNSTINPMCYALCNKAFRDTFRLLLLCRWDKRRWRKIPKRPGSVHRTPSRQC

human M5 = biological target: T4, human M5 (Homo sapiens, UniProt P08912); assay: Built-in HTS counterscreen, human M5; type: cell-based
T4 sequence (P08912 1-532): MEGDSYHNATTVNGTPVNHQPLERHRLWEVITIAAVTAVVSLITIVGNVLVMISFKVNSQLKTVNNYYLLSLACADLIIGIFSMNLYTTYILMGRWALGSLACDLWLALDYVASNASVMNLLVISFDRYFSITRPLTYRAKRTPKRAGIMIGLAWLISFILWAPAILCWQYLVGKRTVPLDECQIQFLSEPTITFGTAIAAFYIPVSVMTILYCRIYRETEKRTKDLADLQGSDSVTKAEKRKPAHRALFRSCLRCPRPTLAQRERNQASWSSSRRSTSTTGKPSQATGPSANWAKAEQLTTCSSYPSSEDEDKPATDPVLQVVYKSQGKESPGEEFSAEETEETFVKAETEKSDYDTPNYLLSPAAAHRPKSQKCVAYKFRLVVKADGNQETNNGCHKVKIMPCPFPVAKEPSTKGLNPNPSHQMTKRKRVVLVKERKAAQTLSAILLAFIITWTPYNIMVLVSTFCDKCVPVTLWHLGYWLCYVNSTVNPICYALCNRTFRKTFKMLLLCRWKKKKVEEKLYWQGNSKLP

[1] = Hepatic microsomal intrinsic clearance, human; type: in vitro ADME
Method in brief: (§2)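 Intrinsic clearance was measured in hepatic microsomes (human for line 4, rat for line 5), and predicted hepatic clearance was calculated from the microsomal CLint. Data come from a single experiment run in triplicate.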

[2] = Hepatic microsomal intrinsic clearance, rat; type: in vitro ADME; conditions: for predicted hepatic clearance rCLhep: rat, from microsomal CLint
Method in brief: as §2

[3] = Metabolite identification in human cryopreserved hepatocytes; type: in vitro ADME; conditions: secondary alcohol 18 as the single major metabolite
[4] = human hepatic microsomes, in words
[5] = rat hepatic microsomes, in words

For `Cc1nc2sc(C(=O)c3ccccc3)c(N)c2c(C)c1C` [Cpd 7], the “human M4 % ACh Max” value (hM4; HTS hit, using DMSO stock from the source plates) was 76%, the “hM4 ACh Max” value (hM4; unit not given) was 76.8±4.1 and the “rM4 ACh Max” value (rM4) was 80.5±6.3. The “activity on human M1” value (human M1) was “inactive”, the “activity on human M5” value (human M5) was “inactive” and the “in vitro intrinsic clearance (CLint)” value [1, 4] was “very high”. The “predicted hepatic clearance (CLhep)” value [1, 4] was “near hepatic blood flow rates”, the “in vitro intrinsic clearance (CLint)” value [2, 5] was “very high” and the “predicted hepatic clearance (CLhep)” value [2, 5] was “near hepatic blood flow rates”.
For `COc1ccc(CCC(=O)c2sc3nnc(C)c(C)c3c2N)cc1F` [Cpd 20], the “predicted hepatic clearance rCLhep” value [2] was 62 mL/min/kg.
In the case of `Cc1cc(C)c2c(N)c(C(=O)CCc3ccncc3)sc2n1` [Cpd 19], the “predicted hepatic clearance hCLhep” value ([1]; human, from microsomal CLint) is reported as 18 mL/min/kg and the “predicted hepatic clearance rCLhep” value [2] is reported as 62 mL/min/kg.
For `Cc1cc(C)c2c(N)c(C(=O)c3ccncc3)sc2n1` [Cpd 12f], the “metabolism route (Met ID)” value [3] was “rapid, and near quantitative, reductive metabolism”.

Source: publication PMC4987221 (Bioorganic & medicinal chemistry letters, 2016)
